# Laboratory results reported in ChEMBL document CHEMBL4152257, “Discovery of novel β-carboline/acylhydrazone hybrids as potent antitumor agents and overcome drug resistance” (Eur J Med Chem, 2018).
# Legend:
# NCI-H460 [1] = experiment: Antiproliferative activity against human H460 cells at 1 uM after 48 to 72 hrs by MTT assay relative to control; type: functional
# How it was run: (§1)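 Single-concentration screen in the MTT proliferation assay: log-phase cells seeded and allowed to adhere, exposed to compound at 1 µM for 48 h or 72 h, MTT added for 2-3 h, formazan dissolved in DMSO; percent inhibition versus control.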
# MCF7 [2] = experiment: Antiproliferative activity against human MCF7 cells at 1 uM after 48 to 72 hrs by MTT assay relative to control; type: functional; how it was run: as §1
# Raji [3] = experiment: Antiproliferative activity against human Raji cells at 1 uM after 48 to 72 hrs by MTT assay relative to control; type: functional; how it was run: as §1
# MDA-MB-231 = experiment: Antiproliferative activity against human MDA-MB-231 cells at 1 uM after 48 to 72 hrs by MTT assay relative to control; type: functional; how it was run: as §1
# MCF7 [4] = experiment: Antiproliferative activity against human MCF7 cells after 48 to 72 hrs by MTT assay; type: functional, cell-based
# How it was run: (§2)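 Cells in log phase seeded and allowed to adhere, then exposed to graded compound concentrations for 48 h or 72 h; MTT added for a further 2-3 h, formazan dissolved in DMSO. IC50 taken from dose-response curves; mean ± SD of at least three independent experiments.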
# Raji [5] = experiment: Antiproliferative activity against human Raji cells after 48 to 72 hrs by MTT assay; type: functional, cell-based; how it was run: as §2
# NCI-H460 [6] = experiment: Antiproliferative activity against human H460 cells after 48 to 72 hrs by MTT assay; type: functional, cell-based; how it was run: as §2
# [7] = Resistance index, ratio of IC50 for human A549/TR cells to IC50 for human A549 cells; type: functional
# A549/TR = experiment: Antiproliferative activity against human A549/TR cells after 48 to 72 hrs by MTT assay; type: functional, cell-based; how it was run: as §2
# [8] = Resistance index, ratio of IC50 for human A2780T cells to IC50 for human A2780S cells; type: functional
# A2780/Taxol = experiment: Antiproliferative activity against human A2780T cells after 48 to 72 hrs by MTT assay; type: functional, cell-based; how it was run: as §2
# A2780S = experiment: Antiproliferative activity against human A2780S cells after 48 to 72 hrs by MTT assay; type: functional, cell-based; how it was run: as §2
# A549 = experiment: Antiproliferative activity against human A549 cells after 48 to 72 hrs by MTT assay; type: functional, cell-based; how it was run: as §2
# NCI-H460 [9] = experiment: Antitumor activity against human H460 cells xenografted in athymic nude Balb/C mouse assessed as tumor growth inhibition at 30 mg/kg, ip administered once per week measured every two days relative to control; type: functional; conditions: 48 h, read-out: TGI
# How it was run: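 Nude mice (5-6 weeks old, female) implanted sc in right flank with 5 × 10^6 H460 cells in HBSS; at 100 mm3 tumours, randomised 6 per group to vehicle, oral 100 mg/kg three times weekly, or ip 30 mg/kg once weekly. Tumour volume by caliper every 2 days as (π/6) × length × width²; body weight recorded; inhibition from tumour weights versus control.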
# Mus musculus = experiment: Toxicity in athymic nude Balb/C mouse xenografted with human H460 cells assessed as body weight loss at 30 mg/kg, ip administered once per week measured every 2 days; type: organism-based; conditions: in vivo, 48 h
# How it was run: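 Nude mice, 5-to-6-week-old females, given 5 × 10^6 H460 cells sc in right flank in HBSS; at 100 mm3 tumour volume randomized, 6 per group. Vehicle; oral 100 mg/kg three times weekly; or ip 30 mg/kg once weekly. Toxicity signs and mortality observed daily; body weight measured every 2 days.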
Compound,inhibition at 1 µM (NCI-H460 [1]),inhibition at 1 µM (MCF7 [2]),inhibition at 1 µM (Raji [3]),inhibition at 1 µM (MDA-MB-231),IC50 (MCF7 [4]),IC50 (Raji [5]),IC50 (NCI-H460 [6]),Ratio IC50 [7],IC50 (A549/TR),Ratio IC50 [8],IC50 (A2780/Taxol),IC50 (A2780S),IC50 (A549),inhibition in vivo at 30 mg/kg (NCI-H460 [9]),Activity (Mus musculus)
Cc1cccc(COc2cccc(/C=N/NC(=O)c3cc4c(cn3)[nH]c3ccccc34)c2)c1,27.4%,26.3%,33.2%,22.7%,–,–,–,–,–,–,–,–,–,–,–
O=C(N/N=C/c1cccc(Oc2ccccc2)c1)c1cc2c(cn1)[nH]c1ccccc12,22.1%,-18.6%,2.06%,6.76%,–,–,–,–,–,–,–,–,–,–,–
O=C(N/N=C/c1cccc(OCc2cccc(F)c2)c1)c1cc2c(cn1)[nH]c1ccccc12,21.7%,17.1%,40.4%,16.5%,–,–,–,–,–,–,–,–,–,–,–
c1ccc(OCc2nnc(-c3cc4c(cn3)[nH]c3ccccc34)o2)cc1,4.84%,-5.47%,1.69%,7.42%,–,–,–,–,–,–,–,–,–,–,–
O=C(N/N=C/c1cccc(OCc2ccc(Br)cc2)c1)c1cc2c(cn1)[nH]c1ccccc12,52.8%,50.4%,58.7%,31.8%,7220 nM,6740 nM,2420 nM,–,–,–,–,–,–,–,–
O=C(N/N=C/c1cccc(OCc2ccc([N+](=O)[O-])cc2)c1)c1cc2c(cn1)[nH]c1ccccc12,38.4%,32.8%,56.7%,20.2%,8300 nM,3020 nM,1040 nM,–,–,–,–,–,–,–,–
O=C(N/N=C/c1cccc(OCc2cccc(Cl)c2)c1)c1cc2c(cn1)[nH]c1ccccc12,31.9%,22.4%,48.2%,15.6%,–,–,–,–,–,–,–,–,–,–,–
O=C(N/N=C/c1ccc(-c2ccccc2)cc1)c1cc2c(cn1)[nH]c1ccccc12,44.3%,36.6%,62.5%,29.3%,4560 nM,1040 nM,3640 nM,–,–,–,–,–,–,–,–
COC(=O)c1ccc(COc2cccc(/C=N/NC(=O)c3cc4c(cn3)[nH]c3ccccc34)c2)cc1,25.9%,56.4%,63.8%,31.8%,1640 nM,3880 nM,1170 nM,–,–,–,–,–,–,–,–
O=C(N/N=C/c1cccc(OCc2ccccc2F)c1)c1cc2c(cn1)[nH]c1ccccc12,43.2%,46.2%,54.3%,24.7%,6500 nM,2940 nM,1360 nM,–,–,–,–,–,–,–,–
O=C(N/N=C/c1cccc(OCc2ccc(C(F)(F)F)cc2)c1)c1cc2c(cn1)[nH]c1ccccc12,23.4%,38.4%,51.2%,24.4%,6600 nM,2040 nM,7490 nM,–,–,–,–,–,–,–,–
Cc1ccccc1COc1cccc(/C=N/NC(=O)c2cc3c(cn2)[nH]c2ccccc23)c1,29.4%,18.2%,36%,24.8%,–,–,–,–,–,–,–,–,–,–,–
COc1cc2c(c(OC)c1OC)-c1ccc(OC)c(=O)cc1[C@@H](NC(C)=O)CC2 [COLCHICINE],–,–,–,–,–,–,–,60.41,167 nM,1630.02,35600 nM,21.9 nM,–,–,–
CC[C@]1(O)C[C@@H]2CN(CCc3c([nH]c4ccccc34)[C@@](C(=O)OC)(c3cc4c(cc3OC)N(C)[C@H]3[C@@](O)(C(=O)OC)[C@H](OC(C)=O)[C@]5(CC)C=CCN6CC[C@]43[C@@H]65)C2)C1 [VINBLASTINE],–,–,–,–,–,–,–,12.72,248 nM,1073.76,16900 nM,15.7 nM,19.5 nM,–,–
C/C(=N\NC(=O)c1cccc(S(=O)(=O)N2CCOCC2)c1)c1cc(Cl)ccc1O,43.2%,59.3%,51.7%,41.3%,620 nM,980 nM,470 nM,–,–,–,–,–,–,–,–
N#Cc1cccc(COc2cccc(/C=N/NC(=O)c3cc4c(cn3)[nH]c3ccccc34)c2)c1,12.8%,17.9%,24.1%,21.9%,–,–,–,–,–,–,–,–,–,–,–

Compound,inhibition at 1 µM (NCI-H460 [1]),inhibition at 1 µM (MCF7 [2]),inhibition at 1 µM (Raji [3]),inhibition at 1 µM (MDA-MB-231),IC50 (MCF7 [4]),IC50 (Raji [5]),IC50 (NCI-H460 [6]),Ratio IC50 [7],IC50 (A549/TR),Ratio IC50 [8],IC50 (A2780/Taxol),IC50 (A2780S),IC50 (A549),inhibition in vivo at 30 mg/kg (NCI-H460 [9]),Activity (Mus musculus)
O=C(N/N=C/c1ccc2ccccc2c1)c1cc2c(cn1)[nH]c1ccccc12,40.7%,35.7%,51.8%,21.8%,14900 nM,2040 nM,5710 nM,–,–,–,–,–,–,–,–
O=Cc1cccc(OCc2nnc(-c3cc4c(cn3)[nH]c3ccccc34)o2)c1,13.9%,26.8%,17.7%,9.83%,–,–,–,–,–,–,–,–,–,–,–
Cc1ccc(COc2cccc(/C=N/NC(=O)c3cc4c(cn3)[nH]c3ccccc34)c2)cc1,29.2%,53.5%,45%,28.7%,5240 nM,4060 nM,2180 nM,–,–,–,–,–,–,–,–
O=C(N/N=C/c1cccc(OCc2ccccc2Cl)c1)c1cc2c(cn1)[nH]c1ccccc12,45.4%,36.2%,56.3%,28.6%,2320 nM,3020 nM,1270 nM,–,–,–,–,–,–,–,–
O=C(N/N=C/c1cccc(O)c1)c1cc2c(cn1)[nH]c1ccccc12,5.08%,-13.8%,9.69%,8.13%,–,–,–,–,–,–,–,–,–,–,–
O=C(N/N=C/c1c[nH]c2ccccc12)c1cc2c(cn1)[nH]c1ccccc12,16.2%,6.31%,8.66%,7.1%,–,–,–,–,–,–,–,–,–,–,–
CN(Cc1ccccc1)Cc1nnc(-c2cc3c(cn2)[nH]c2ccccc23)o1,3.74%,-1.84%,16.3%,-3.26%,–,–,–,–,–,–,–,–,–,–,–
O=C(N/N=C/c1cccc(OCc2ccc(F)cc2)c1)c1cc2c(cn1)[nH]c1ccccc12,29.7%,23.6%,48%,27.2%,–,–,–,–,–,–,–,–,–,–,–
CC(=O)O[C@H]1C(=O)[C@@]2(C)[C@H]([C@H](OC(=O)c3ccccc3)[C@]3(O)C[C@H](OC(=O)[C@H](O)[C@@H](NC(=O)c4ccccc4)c4ccccc4)C(C)=C1C3(C)C)[C@]1(OC(C)=O)CO[C@@H]1C[C@@H]2O [PACLITAXEL],–,–,–,–,–,–,–,32.76,759 nM,3852.53,73000 nM,18.9 nM,23.2 nM,65.2%,< 5%
COc1ccc(COc2cccc(/C=N/NC(=O)c3cc4c(cn3)[nH]c3ccccc34)c2)cc1,38.6%,37%,52%,23.6%,9370 nM,2340 nM,2840 nM,–,–,–,–,–,–,–,–
O=C(N/N=C/c1cccc(OCc2ccc(Cl)cc2)c1)c1cc2c(cn1)[nH]c1ccccc12,40.4%,24.3%,56.7%,30.7%,8620 nM,5020 nM,5020 nM,–,–,–,–,–,–,–,–
COc1ccc(/C=N/NC(=O)c2cc3c(cn2)[nH]c2ccccc23)cc1OCc1ccccc1,20.7%,-6.31%,25.8%,22.2%,–,–,–,–,–,–,–,–,–,–,–
O=C(N/N=C/c1cccc(OCc2ccccc2)c1)c1cc2c(cn1)[nH]c1ccccc12,29.7%,23.1%,50.2%,25.6%,3560 nM,2620 nM,6520 nM,–,–,–,–,–,–,–,–
N#Cc1ccccc1COc1cccc(/C=N/NC(=O)c2cc3c(cn2)[nH]c2ccccc23)c1,15.5%,15.1%,37.4%,20.7%,–,–,–,–,–,–,–,–,–,–,–
O=Cc1ccc(OCc2nnc(-c3cc4c(cn3)[nH]c3ccccc34)o2)cc1,6.63%,-2.52%,9.17%,2.98%,–,–,–,–,–,–,–,–,–,–,–
